According to publication PMC5987874 (The Journal of General Physiology, 2018):
Substitutions are numbered along the chain they refer to. Where “and” joins values, the source holds several entries; their conditions need not be identical. Equal entries are not always repeated. Where two headings read alike, the source gives them in different places.

Tests used:
Assay in all cases: Whole-cell voltage clamp, Zn^2+ modulation of GAQ gating
Assay type in all cases: cell-based
[1] = target: T1, human Hv1 D112N (D^1.51N) (Homo sapiens, UniProt Q96D96, D112N)
T1 sequence (Q96D96 1-273 D112N): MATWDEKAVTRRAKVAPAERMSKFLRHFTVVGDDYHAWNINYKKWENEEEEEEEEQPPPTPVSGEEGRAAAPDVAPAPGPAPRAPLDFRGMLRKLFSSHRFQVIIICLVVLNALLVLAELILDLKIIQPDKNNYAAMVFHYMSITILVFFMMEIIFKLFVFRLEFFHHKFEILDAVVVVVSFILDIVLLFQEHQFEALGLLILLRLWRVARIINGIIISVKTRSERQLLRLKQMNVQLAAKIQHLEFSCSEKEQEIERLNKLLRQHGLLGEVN
Outline: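 Zn2+ effect was read from tail current, not end-of-step current. Whole-cell recording at ~21°C with pH 6.5 pipette and bath solutions (mM: ~80 TMA-MeSO3, 100 Bis-Tris, 8 HCl). ZnCl2 was diluted in bath solution and gravity-superfused, at least 2 min per change. Concentration–response was fitted to the Hill equation, with IC50 values from separate cells. ΔpIC50 was compared by unpaired Student's t test, P<0.05.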

human Hv1 D185A-H193A = target: T2, human Hv1 D185A-H193A (Homo sapiens, UniProt Q96D96, D185A/H193A)
T2 sequence (Q96D96 1-273 D185A/H193A): T1 sequence (Q96D96 1-273 D112N) with N112D, D185A, H193A
Outline: (§1)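 Whole-cell patch clamp at ~21°C. Pipette and bath (mM): ~80 TMA-MeSO3, 100 Bis-Tris, 8 HCl, pH 6.5, 310–320 mOsm. ZnCl2 was diluted into bath solution and applied by gravity superfusion, at least 2 min per change. Test step voltage was set per construct from its V0.5. G_STEP = end-of-step current/(V−V_REV). Effect = 1 − G_Zn/G_control, fitted to the Hill equation. IC50 and nH are means ± SEM from separate cells. ΔpIC50 was tested by unpaired t test, P<0.05.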

[2] = target: human Hv1 H140A-D185H-H193A-R205H (Homo sapiens, UniProt Q96D96, D185H/H140A/H193A/R205H)
Chain of human Hv1 H140A-D185H-H193A-R205H (Q96D96 whole entry H140A/D185H/H193A/R205H): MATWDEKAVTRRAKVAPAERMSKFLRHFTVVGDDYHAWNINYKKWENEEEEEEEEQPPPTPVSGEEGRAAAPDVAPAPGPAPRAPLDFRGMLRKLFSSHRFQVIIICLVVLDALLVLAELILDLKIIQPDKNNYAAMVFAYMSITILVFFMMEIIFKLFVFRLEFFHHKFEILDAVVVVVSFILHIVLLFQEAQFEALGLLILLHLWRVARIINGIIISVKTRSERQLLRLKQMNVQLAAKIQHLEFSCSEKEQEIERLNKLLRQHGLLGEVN
Outline: as §1

[3] = target: T3, human Hv1 E119H (E^1.58H) (Homo sapiens, UniProt Q96D96, E119H)
T3 sequence (Q96D96 1-273 E119H): T1 sequence (Q96D96 1-273 D112N) with N112D, E119H
Outline: as §1

human Hv1 E119A-H193A = target: T4, human Hv1 E119A-H193A (Homo sapiens, UniProt Q96D96, E119A/H193A)
T4 sequence (Q96D96 1-273 E119A/H193A): T1 sequence (Q96D96 1-273 D112N) with N112D, E119A, H193A
Outline: as §1

human Hv1 D123H-H140A = target: T5, human Hv1 D123H-H140A (Homo sapiens, UniProt Q96D96, D123H/H140A)
T5 sequence (Q96D96 1-273 D123H/H140A): T1 sequence (Q96D96 1-273 D112N) with N112D, D123H, H140A
Outline: as §1

[4] = VSTEP 100 mV, calculated as log (IC50)

[Cl-].[Cl-].[Zn+2] [Zn^2+, ZnCl2]
Mean ΔpIC50 = (pIC50_1 - pIC50_2) ([1]; D112N vs WT): −0.03
Hill value ([1]; VSTEP 140 mV, determined from tail current): 0.76
pIC50 ([1]; VSTEP 140 mV, determined from tail current, calculated as log (IC50)): 5.03
IC50 ([1]; read-out: Mean IC50 @ VSTEP, VSTEP 140 mV, pH 6.5, determined from tail current): 9.5 µM
nH, fit of the mean data to a Hill function (human Hv1 D185A-H193A; Fig. 4D): 0.7
Hill value (human Hv1 D185A-H193A; VSTEP 140 mV): 0.62
pIC50 (human Hv1 D185A-H193A; VSTEP 140 mV, calculated as log (IC50)): −3.88
IC50 (human Hv1 D185A-H193A; read-out: IC50, fit of the mean data to a Hill function, Fig. 4D): 99.2 µM
Mean ΔpIC50 = (pIC50_1 - pIC50_2) ([2]; H140A-D185H-H193A-R205H vs H140A-D185H-H193A): 0.54
Mean pIC50 ([2]; Table 2 only, calculated as log (IC50)): −3.68
Mean ΔpIC50 = (pIC50_1 - pIC50_2) ([3]; E119H vs WT): 0.8 and 0.77
nH, fit of the mean data to a Hill function ([3]; Fig. 3C): 0.9
Hill value ([3]; VSTEP 100 mV): 1.08
pIC50 [3, 4]: 6.22
IC50 ([3]; read-out: IC50, fit of the mean data to a Hill function, Fig. 3C): 0.6 µM
Mean ΔpIC50 = (pIC50_1 - pIC50_2) (human Hv1 E119A-H193A; E119A-H193A vs E119A): −1.60
Mean ΔpIC50 = (pIC50_1 - pIC50_2) (human Hv1 E119A-H193A; E119A-H193A vs H193A): −0.5
nH, fit of the mean data to a Hill function (human Hv1 E119A-H193A; Fig. 4A): 0.8
Hill value (human Hv1 E119A-H193A; VSTEP 100 mV): 0.78
pIC50 (human Hv1 E119A-H193A; [4]): −3.56
IC50 (human Hv1 E119A-H193A; read-out: IC50, fit of the mean data to a Hill function, Fig. 4A): 274 µM
Mean ΔpIC50 = (pIC50_1 - pIC50_2) (human Hv1 D123H-H140A; D123H-H140A vs H140A): 0.36
nH, fit of the mean data to a Hill function (human Hv1 D123H-H140A; Fig. 4B): 0.5
Hill value (human Hv1 D123H-H140A; VSTEP 80 mV): 0.58
pIC50 (human Hv1 D123H-H140A; VSTEP 80 mV, calculated as log (IC50)): −4.78
IC50 (human Hv1 D123H-H140A; read-out: IC50, fit of the mean data to a Hill function, Fig. 4B): 20.5 µM
IC50 (human Hv1 D123H-H140A; read-out: Mean IC50 @ VSTEP, VSTEP 80 mV, pH 6.5, mean of fits in separate cells): 18 µM
